Data published in ChEMBL document CHEMBL4184148 (Bioorg Med Chem Lett, 2017).

Experiments:
[1] = target: Serine/threonine-protein kinase PAK 6 (Homo sapiens) (UniProt Q9NQU5); assay: Binding affinity to wild-type human partial length PAK6 (N298 to C681 residues) expressed in Escherichia coli BL21 at 1 uM by Kinomescan method relative to control
[2] = tested on: Tyrosine-protein kinase ABL1 (Homo sapiens), P00519 [F317I]; assay: Binding affinity to human non-phosphorylated ABL1 F317I mutant (S229 to K512 residues) expressed in HEK293 cells at 1 uM by Kinomescan method relative to control; type: cell-based
Chain of Tyrosine-protein kinase ABL1 (Homo sapiens), P00519 [F317I] (P00519 whole entry F317I, the tested form may be a part): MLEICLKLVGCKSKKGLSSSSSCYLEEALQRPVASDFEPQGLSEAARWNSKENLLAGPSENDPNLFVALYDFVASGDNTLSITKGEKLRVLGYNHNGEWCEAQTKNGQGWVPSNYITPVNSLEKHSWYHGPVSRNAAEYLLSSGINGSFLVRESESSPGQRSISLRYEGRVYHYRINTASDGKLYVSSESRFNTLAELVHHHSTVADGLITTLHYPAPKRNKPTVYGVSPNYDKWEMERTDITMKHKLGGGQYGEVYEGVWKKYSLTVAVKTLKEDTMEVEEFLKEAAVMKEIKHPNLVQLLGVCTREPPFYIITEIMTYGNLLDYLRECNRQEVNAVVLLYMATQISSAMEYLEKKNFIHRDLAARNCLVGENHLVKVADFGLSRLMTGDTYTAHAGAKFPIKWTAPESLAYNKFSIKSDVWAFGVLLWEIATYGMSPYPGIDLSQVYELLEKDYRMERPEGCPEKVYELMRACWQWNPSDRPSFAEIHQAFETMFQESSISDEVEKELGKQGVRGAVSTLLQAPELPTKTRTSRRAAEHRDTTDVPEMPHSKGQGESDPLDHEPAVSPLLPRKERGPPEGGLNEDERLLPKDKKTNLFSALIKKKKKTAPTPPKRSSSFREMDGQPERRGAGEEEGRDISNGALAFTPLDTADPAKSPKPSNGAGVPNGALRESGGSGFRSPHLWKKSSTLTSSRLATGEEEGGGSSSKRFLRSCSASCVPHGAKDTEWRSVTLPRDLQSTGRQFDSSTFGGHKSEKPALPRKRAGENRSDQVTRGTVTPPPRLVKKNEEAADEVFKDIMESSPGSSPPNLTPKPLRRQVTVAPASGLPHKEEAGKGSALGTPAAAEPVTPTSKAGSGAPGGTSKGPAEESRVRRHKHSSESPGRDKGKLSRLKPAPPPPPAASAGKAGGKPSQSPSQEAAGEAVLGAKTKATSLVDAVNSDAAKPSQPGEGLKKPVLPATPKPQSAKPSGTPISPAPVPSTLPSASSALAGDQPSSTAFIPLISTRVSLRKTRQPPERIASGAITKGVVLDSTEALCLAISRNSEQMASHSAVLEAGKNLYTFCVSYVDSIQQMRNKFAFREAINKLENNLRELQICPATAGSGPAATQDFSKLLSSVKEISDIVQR

[3] = tested on: Receptor-type tyrosine-protein kinase FLT3 (Homo sapiens), P36888 [UNDEFINED MUTATION]; assay: Binding affinity to human partial length FLT3 ITD/D835V double mutant expressed in Escherichia coli BL21 at 1 uM by Kinomescan method relative to control
[4] = target: Tyrosine-protein kinase FRK (Homo sapiens) (UniProt P42685); assay: Binding affinity to wild-type human partial length FRK (A215 to F503 residues) expressed in Escherichia coli BL21 at 1 uM by Kinomescan method relative to control
[5] = target: Mitogen-activated protein kinase kinase kinase 12 (DLK) (Homo sapiens) (UniProt Q12852); assay: Binding affinity to wild-type human full length DLK (M1 to P859 residues) expressed in HEK293 cells at 1 uM by Kinomescan method relative to control
[6] = target: Wee1-like protein kinase (Homo sapiens) (UniProt P30291); assay: Binding affinity to wild-type human partial length WEE1 (M291 to K575 residues) expressed in Escherichia coli BL21 at 1 uM by Kinomescan method relative to control
[7] = target: Serine/threonine-protein kinase DCLK1 (Homo sapiens) (UniProt O15075); assay: Binding affinity to wild-type human partial length DCAMKL1 (L270 to A662 residues) expressed in HEK293 cells at 1 uM by Kinomescan method relative to control; type: cell-based
Chain of Serine/threonine-protein kinase DCLK1 (Homo sapiens) (O15075 whole entry, the tested form may be a part): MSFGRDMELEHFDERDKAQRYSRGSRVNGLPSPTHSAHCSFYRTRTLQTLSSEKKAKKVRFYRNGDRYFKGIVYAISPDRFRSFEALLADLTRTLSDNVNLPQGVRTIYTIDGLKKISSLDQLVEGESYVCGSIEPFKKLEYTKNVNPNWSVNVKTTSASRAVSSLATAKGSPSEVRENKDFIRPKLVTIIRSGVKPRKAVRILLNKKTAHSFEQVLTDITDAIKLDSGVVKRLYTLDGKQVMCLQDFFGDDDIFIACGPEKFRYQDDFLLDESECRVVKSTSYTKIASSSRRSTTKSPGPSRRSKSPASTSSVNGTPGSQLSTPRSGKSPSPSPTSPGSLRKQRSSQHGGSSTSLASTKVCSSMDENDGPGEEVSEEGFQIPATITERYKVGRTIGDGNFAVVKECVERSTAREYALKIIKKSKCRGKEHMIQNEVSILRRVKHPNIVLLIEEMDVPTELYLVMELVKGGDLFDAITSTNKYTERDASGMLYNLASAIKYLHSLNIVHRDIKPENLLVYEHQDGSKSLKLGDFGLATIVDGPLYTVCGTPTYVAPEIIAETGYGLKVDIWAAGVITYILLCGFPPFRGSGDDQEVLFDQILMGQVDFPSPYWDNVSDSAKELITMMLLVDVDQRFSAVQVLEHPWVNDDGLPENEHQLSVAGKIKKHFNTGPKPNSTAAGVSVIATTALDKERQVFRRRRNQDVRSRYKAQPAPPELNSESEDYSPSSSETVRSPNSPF

[8] = target: SNF-related serine/threonine-protein kinase (Homo sapiens) (UniProt Q9NRH2); assay: Binding affinity to wild-type human partial length SNRK (M1 to E339 residues) expressed in HEK293 cells at 1 uM by Kinomescan method relative to control; type: cell-based
[9] = target: cGMP-dependent protein kinase 1 (Homo sapiens) (UniProt Q13976); assay: Binding affinity to wild-type human partial length PRKG1 (L339 to F686 residues) expressed in Escherichia coli BL21 at 1 uM by Kinomescan method relative to control
Chain of cGMP-dependent protein kinase 1 (Homo sapiens) (Q13976 whole entry, the tested form may be a part): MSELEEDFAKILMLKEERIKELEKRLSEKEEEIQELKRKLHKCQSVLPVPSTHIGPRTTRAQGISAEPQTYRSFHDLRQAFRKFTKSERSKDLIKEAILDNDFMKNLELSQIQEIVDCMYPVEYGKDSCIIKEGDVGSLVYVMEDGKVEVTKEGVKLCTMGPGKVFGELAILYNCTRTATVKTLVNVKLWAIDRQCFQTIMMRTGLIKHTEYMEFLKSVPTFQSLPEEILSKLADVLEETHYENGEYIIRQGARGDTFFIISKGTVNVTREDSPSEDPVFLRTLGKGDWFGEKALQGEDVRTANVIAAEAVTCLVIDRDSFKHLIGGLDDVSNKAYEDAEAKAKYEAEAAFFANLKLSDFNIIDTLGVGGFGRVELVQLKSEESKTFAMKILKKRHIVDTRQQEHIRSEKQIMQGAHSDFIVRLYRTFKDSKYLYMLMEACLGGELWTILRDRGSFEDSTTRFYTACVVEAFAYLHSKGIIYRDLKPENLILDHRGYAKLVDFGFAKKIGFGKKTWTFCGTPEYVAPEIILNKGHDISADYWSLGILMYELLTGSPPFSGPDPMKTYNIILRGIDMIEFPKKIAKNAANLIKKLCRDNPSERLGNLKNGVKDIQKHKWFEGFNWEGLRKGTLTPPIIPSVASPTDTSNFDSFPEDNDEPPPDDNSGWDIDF

[10] = target: Serine/threonine-protein kinase mTOR (Homo sapiens) (UniProt P42345); assay: Binding affinity to wild-type human partial length MTOR (L1382 to W2549 residues) expressed in HEK293 cells at 1 uM by Kinomescan method relative to control; type: cell-based
[11] = target: Serine/threonine-protein kinase MRCK gamma (Homo sapiens) (UniProt Q6DT37); assay: Binding affinity to wild-type human partial length DMPK2 (S46 to S408 residues) expressed in Escherichia coli BL21 at 1 uM by Kinomescan method relative to control
[12] = target: Tyrosine-protein kinase Blk (Homo sapiens) (UniProt P51451); assay: Binding affinity to wild-type human partial length BLK (G211 to L503 residues) expressed in Escherichia coli BL21 at 1 uM by Kinomescan method relative to control
[13] = target: Serine/threonine-protein kinase ULK3 (Homo sapiens) (UniProt Q6PHR2); assay: Binding affinity to wild-type human partial length ULK3 (M1 to Q290 residues) expressed in HEK293 cells at 1 uM by Kinomescan method relative to control; type: cell-based
[14] = tested on: Epidermal growth factor receptor (Homo sapiens), P00533 [L858R,T790M]; assay: Binding affinity to human partial length EGFR L858R/T790M double mutant (R669 to V1011 residues) expressed in HEK293 cells at 1 uM by Kinomescan method relative to control; type: cell-based
[15] = target: Insulin receptor (Homo sapiens) (UniProt P06213); assay: Binding affinity to wild-type human partial length INSR (P997 to E1318 residues) expressed in HEK293 cells at 1 uM by Kinomescan method relative to control; type: cell-based
[16] = target: Microtubule-associated serine/threonine-protein kinase 1 (Homo sapiens) (UniProt Q9Y2H9); assay: Binding affinity to wild-type human partial length MAST1 (S346 to V730 residues) expressed in HEK293 cells at 1 uM by Kinomescan method relative to control; type: cell-based
Chain of Microtubule-associated serine/threonine-protein kinase 1 (Homo sapiens) (Q9Y2H9 whole entry, looked up, the tested form may be a part): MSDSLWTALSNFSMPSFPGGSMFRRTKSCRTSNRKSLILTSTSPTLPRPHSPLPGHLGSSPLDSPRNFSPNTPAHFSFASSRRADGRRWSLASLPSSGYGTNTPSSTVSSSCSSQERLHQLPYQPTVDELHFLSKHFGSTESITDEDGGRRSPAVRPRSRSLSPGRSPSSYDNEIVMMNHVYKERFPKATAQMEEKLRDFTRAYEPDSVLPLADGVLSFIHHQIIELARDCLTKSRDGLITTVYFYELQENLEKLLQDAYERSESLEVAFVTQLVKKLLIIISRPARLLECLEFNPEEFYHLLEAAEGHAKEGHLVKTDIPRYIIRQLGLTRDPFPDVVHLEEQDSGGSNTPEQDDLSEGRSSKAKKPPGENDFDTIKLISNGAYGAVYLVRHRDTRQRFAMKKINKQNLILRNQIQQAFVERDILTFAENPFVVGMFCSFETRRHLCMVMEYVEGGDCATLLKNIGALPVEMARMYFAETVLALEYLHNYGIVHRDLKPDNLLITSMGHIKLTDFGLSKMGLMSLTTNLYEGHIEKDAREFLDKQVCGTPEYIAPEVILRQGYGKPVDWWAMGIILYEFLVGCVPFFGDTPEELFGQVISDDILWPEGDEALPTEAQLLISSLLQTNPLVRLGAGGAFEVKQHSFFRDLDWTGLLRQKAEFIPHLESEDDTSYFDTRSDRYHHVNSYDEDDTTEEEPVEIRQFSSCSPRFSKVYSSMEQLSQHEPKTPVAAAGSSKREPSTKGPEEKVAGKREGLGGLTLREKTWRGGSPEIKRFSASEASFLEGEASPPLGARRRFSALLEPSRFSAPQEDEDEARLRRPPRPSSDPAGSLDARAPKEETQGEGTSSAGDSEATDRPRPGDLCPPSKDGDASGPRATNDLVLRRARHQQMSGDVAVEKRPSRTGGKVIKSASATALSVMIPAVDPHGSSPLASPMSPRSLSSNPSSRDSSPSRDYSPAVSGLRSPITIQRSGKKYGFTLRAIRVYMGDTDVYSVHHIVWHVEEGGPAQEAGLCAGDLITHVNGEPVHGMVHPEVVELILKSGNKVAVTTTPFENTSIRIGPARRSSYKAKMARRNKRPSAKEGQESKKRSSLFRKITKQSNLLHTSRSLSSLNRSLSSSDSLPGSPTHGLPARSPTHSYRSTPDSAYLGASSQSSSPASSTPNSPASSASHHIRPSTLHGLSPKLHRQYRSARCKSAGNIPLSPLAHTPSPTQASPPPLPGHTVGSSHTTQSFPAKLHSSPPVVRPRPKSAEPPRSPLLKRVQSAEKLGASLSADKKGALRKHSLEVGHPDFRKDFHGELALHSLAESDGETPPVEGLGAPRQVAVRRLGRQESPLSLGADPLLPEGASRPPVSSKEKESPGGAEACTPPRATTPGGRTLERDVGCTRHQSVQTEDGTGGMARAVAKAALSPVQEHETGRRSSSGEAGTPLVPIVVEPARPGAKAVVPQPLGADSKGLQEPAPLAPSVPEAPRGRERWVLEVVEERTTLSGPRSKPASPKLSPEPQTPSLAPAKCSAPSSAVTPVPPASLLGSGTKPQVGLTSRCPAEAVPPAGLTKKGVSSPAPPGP

[17] = tested on: Receptor-type tyrosine-protein kinase FLT3 (Homo sapiens), P36888 [D835H]; assay: Binding affinity to human partial length FLT3 D835H mutant (V592 to Y969 residues) expressed in Escherichia coli BL21 at 1 uM by Kinomescan method relative to control
[18] = target: G protein-coupled receptor kinase 4 (Homo sapiens) (UniProt P32298); assay: Binding affinity to wild-type human full length GRK4 (M1 to C578 residues) expressed in Escherichia coli BL21 at 1 uM by Kinomescan method relative to control
Chain of G protein-coupled receptor kinase 4 (Homo sapiens) (P32298 whole entry, looked up, the tested form may be a part): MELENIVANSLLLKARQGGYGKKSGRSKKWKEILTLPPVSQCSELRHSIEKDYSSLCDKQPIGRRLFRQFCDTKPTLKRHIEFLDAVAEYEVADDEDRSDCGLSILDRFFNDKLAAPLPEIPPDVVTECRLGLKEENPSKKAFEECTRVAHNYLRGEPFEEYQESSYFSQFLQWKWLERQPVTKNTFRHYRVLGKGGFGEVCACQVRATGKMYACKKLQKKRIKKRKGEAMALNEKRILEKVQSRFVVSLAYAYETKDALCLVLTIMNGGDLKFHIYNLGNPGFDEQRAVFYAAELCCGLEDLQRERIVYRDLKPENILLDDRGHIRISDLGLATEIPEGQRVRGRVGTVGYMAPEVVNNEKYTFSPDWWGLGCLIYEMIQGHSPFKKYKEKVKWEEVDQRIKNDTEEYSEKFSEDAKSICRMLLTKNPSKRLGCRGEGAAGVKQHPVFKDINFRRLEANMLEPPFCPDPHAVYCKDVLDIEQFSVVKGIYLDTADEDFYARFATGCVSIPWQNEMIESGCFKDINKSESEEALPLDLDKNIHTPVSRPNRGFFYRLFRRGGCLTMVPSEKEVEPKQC
Outline: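 Run as one kinome-wide competition binding panel with each compound at a single fixed concentration. Results were plotted as a kinome-wide selectivity map.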

[19] = target: Serine/threonine-protein kinase PLK4 (Homo sapiens) (UniProt O00444); assay: Binding affinity to wild-type human partial length PLK4 (M1 to S273 residues) expressed in HEK293 cells at 1 uM by Kinomescan method relative to control; type: cell-based
[20] = target: Ephrin type-A receptor 5 (Homo sapiens) (UniProt P54756); assay: Binding affinity to wild-type human partial length EPHA5 (T627 to V930 residues) expressed in Escherichia coli BL21 at 1 uM by Kinomescan method relative to control
[21] = target: Serine/threonine-protein kinase WNK1 (Homo sapiens) (UniProt Q9H4A3); assay: Binding affinity to wild-type human partial length WNK1 (Q194 to A490 residues) expressed in HEK293 cells at 1 uM by Kinomescan method relative to control; type: cell-based
[22] = target: Serine/threonine-protein kinase SIK1 (Homo sapiens) (UniProt P57059); assay: Binding affinity to wild-type human partial length SIK (M1 to Y304 residues) expressed in Escherichia coli BL21 at 1 uM by Kinomescan method relative to control
[23] = target: RAF proto-oncogene serine/threonine-protein kinase (Homo sapiens) (UniProt P04049); assay: Binding affinity to wild-type human partial length RAF1 (I330 to T640 residues) expressed in Escherichia coli BL21 at 1 uM by Kinomescan method relative to control
[24] = target: Dual specificity mitogen-activated protein kinase kinase 6 (Homo sapiens) (UniProt P52564); assay: Binding affinity to wild-type human partial length MEK6 (K36 to D334 residues) expressed in Escherichia coli BL21 at 1 uM by Kinomescan method relative to control
Chain of Dual specificity mitogen-activated protein kinase kinase 6 (Homo sapiens) (P52564 whole entry, the tested form may be a part): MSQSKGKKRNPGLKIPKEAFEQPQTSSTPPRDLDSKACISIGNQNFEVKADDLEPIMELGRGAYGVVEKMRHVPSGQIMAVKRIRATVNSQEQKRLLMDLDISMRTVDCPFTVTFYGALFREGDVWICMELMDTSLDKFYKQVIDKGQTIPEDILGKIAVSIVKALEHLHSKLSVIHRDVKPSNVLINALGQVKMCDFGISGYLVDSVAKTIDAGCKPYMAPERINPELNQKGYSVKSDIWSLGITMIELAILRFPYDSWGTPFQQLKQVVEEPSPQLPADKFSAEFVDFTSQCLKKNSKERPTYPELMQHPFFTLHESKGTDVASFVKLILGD

[25] = tested on: Epidermal growth factor receptor (Homo sapiens), P00533 [L861Q]; assay: Binding affinity to human partial length EGFR L861Q mutant (R669 to V1011 residues) expressed in Escherichia coli BL21 at 1 uM by Kinomescan method relative to control

| Structure (SMILES) | Activity [1] | Activity [2] | Activity [3] | Activity [4] | Activity [5] | Activity [6] | Activity [7] | Activity [8] | Activity [9] | Activity [10] | Activity [11] | Activity [12] | Activity [13] | Activity [14] | Activity [15] | Activity [16] | Activity [17] | Activity [18] | Activity [19] | Activity [20] | other results |
| --- | --- | --- | --- | --- | --- | --- | --- | --- | --- | --- | --- | --- | --- | --- | --- | --- | --- | --- | --- | --- | --- |
| CCC(=O)Nc1ccc(C(=O)Nc2ccc(Nc3ncc4c(n3)N(C)c3ccc(C)cc3C(=O)N4C)cc2)cc1 | 94% | 76% | 100% | 100% | 98% | 100% | 72% | 75% | 100% | 100% | 77% | 74% | 77% | 96% | 65% | 80% | 87% | 100% | 8.2% | 94% | Activity [21]: 100%; Activity [22]: 81%; Activity [23]: 96%; Activity [24]: 97%; Activity [25]: 97% |
| C=CC(=O)Nc1ccc(C(=O)Nc2ccc(Nc3ncc4c(n3)N(C)c3ccc(C)cc3C(=O)N4C)cc2)cc1 | 91% | 77% | 94% | 95% | 100% | 100% | 78% | 100% | 100% | 87% | 100% | 96% | 93% | 100% | 97% | 90% | 92% | 97% | 71% | 100% | Activity [21]: 100%; Activity [22]: 95%; Activity [23]: 88%; Activity [24]: 100%; Activity [25]: 79% |
